ChEMBL document CHEMBL2057080, “Synthesis, biological evaluation, and structure-activity relationships of a novel class of apurinic/apyrimidinic endonuclease 1 inhibitors” (J Med Chem, 2012)
≈ marks a conversion by molar mass, not a printed value. Calls of active or inactive are those of the source. The calls are words filed in the database; no cut-off is given here.

Assays:
HeLa [1] = assay: Potentiation of temozolomide cytotoxic activity against human HeLa cells assessed as decrease in cell viability at 2.5 to 5 uM incubated for 8 hrs measured after 56 hrs post compound wash-out by Hoechst 33342 staining-based assay; type: functional
CYP2D6 = CYP2D6 (Homo sapiens, UniProt P10635); assay: Inhibition of CYP2D6 at 10 uM; type: ADME
Chain of CYP2D6 (P10635 whole entry): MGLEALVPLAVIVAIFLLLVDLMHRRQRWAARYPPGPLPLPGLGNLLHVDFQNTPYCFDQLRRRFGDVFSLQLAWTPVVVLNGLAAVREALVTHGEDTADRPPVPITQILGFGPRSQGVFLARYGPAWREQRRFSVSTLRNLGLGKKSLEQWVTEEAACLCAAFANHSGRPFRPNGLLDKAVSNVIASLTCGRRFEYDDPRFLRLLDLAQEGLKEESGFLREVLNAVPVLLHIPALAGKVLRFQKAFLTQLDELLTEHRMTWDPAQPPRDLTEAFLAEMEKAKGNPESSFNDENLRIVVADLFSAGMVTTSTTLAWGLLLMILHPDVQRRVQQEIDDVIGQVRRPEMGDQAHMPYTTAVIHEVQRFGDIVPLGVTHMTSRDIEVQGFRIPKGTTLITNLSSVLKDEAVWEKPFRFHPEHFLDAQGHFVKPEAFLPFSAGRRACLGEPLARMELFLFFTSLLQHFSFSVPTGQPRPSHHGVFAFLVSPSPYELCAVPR

Liver = assay: Half life in mouse liver microsomes; type: ADME, Microsome
Outline: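 Stability in mouse liver microsomes reported as T1/2. Done by a contract lab, and values are the average of two experiments.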

HeLa [2] = assay: Potentiation of methyl methanesulfonate cytotoxic activity against human HeLa cells assessed as decrease in cell viability at 10 to 15 uM after 24 hrs by CellTiterGlo assay; type: functional, cell-based
Outline: (§1)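 HeLa cells were seeded at 6K per well in DMEM/10% FBS and attached overnight. The medium was replaced with compound (5–30 µM) with or without MMS (0.4 mM) or TMZ (1 mM), followed by 24 h at 37 °C. Viability was read with CellTiter-Glo luminescence relative to DMSO, in duplicate. Combination values were normalized to the alkylating agent alone.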

Plasma [3] = assay: Cmax in CD1 mouse plasma at 30 mg/kg, ip; type: ADME, organism-based; parameters: dose 30 mg/kg, route intraperitoneal; details: in vivo
Outline: (§2)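 Male CD1 mice, 6–8 weeks old, n = 3, were given 30 mg/kg IP in 50% PEG 200 or PEG 400 plus 10% Cremophor EL in saline. Cardiac-puncture blood was taken at 0.25, 0.5, 1, 2, 4, 8, 12 and 24 h, with heparin plasma. Brain values were multiplied by 5, and LC/MS/MS was used. The brain/plasma ratio is the average over the 8 time points.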

Plasma [4] = assay: Tmax in CD1 mouse plasma at 30 mg/kg, ip; type: ADME, organism-based; parameters: dose 30 mg/kg, route intraperitoneal; details: in vivo; outline: as §2
Mus musculus = assay: Toxicity in CD1 mouse assessed as adverse effect at 30 mg/kg, ip after 24 hrs; type: organism-based; parameters: dose 30 mg/kg, route intraperitoneal; details: in vivo
Outline: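 Male CD1 mice, 6–8 weeks old, were given 30 mg/kg IP in PEG/Cremophor EL saline vehicle.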

Plasma [5] = assay: Half life in CD1 mouse plasma at 30 mg/kg, ip; type: ADME, organism-based; parameters: dose 30 mg/kg, route intraperitoneal; details: in vivo; outline: as §2
[6] = molecular target: T1, DNA repair nuclease/redox regulator APEX1 (Homo sapiens, UniProt P27695); assay: Inhibition of APE1 in human HeLa whole cell extract using […]-5'-AP-DNA as substrate at 10 uM incubated for 15 mins prior to substrate addition measured after 5 mins by PAGE analysis
T1 sequence (P27695 whole entry): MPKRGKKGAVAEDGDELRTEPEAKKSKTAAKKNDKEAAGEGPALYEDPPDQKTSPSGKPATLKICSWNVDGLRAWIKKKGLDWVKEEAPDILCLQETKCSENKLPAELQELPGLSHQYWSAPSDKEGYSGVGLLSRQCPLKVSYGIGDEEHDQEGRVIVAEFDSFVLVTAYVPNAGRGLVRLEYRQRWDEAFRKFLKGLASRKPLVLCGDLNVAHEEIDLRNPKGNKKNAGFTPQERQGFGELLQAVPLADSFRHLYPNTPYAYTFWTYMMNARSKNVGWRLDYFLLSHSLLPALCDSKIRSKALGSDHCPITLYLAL
Outline: (§3)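 HeLa whole cell extract (300 ng; KCl-extracted hypotonic lysate) was preincubated with inhibitor for 15 min at room temperature, at 100 µM or at 0–100 µM. Then 0.5 pmol 32P AP-DNA was added for 5 min at 37 °C. Samples were run on denaturing PAGE, and incision is reported relative to the no-inhibitor control, from three independent measurements.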

[7] = molecular target: T1, DNA repair nuclease/redox regulator APEX1; assay: Competitive inhibition of recombinant APE1 using […]-5'-AP-DNA as substrate incubated for 15 mins prior to substrate addition measured after 5 mins by Lineweaver-Burk plot analysis
Outline: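 APE1 (~28 pM) was incubated with 0, 5, 10 or 20 µM inhibitor for 15 min at room temperature. 32P AP-DNA was added at 5–100 nM, followed by 5 min at 37 °C and denaturing PAGE. Velocities were measured, and KM and kcat came from Lineweaver–Burk plots.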

[8] = molecular target: T1, DNA repair nuclease/redox regulator APEX1; assay: Inhibition of APE1 in human HeLa whole cell extract using […]-5'-AP-DNA as substrate assessed as activity remaining at 100 uM incubated for 15 mins prior to substrate addition measured after 5 mins by PAGE analysis relative to control; outline: as §3
[9] = molecular target: T1, DNA repair nuclease/redox regulator APEX1; assay: Competitive inhibition of recombinant APE1 using […]-5'-AP-DNA as substrate assessed as decrease in APE1-DNA complex formation at 10 to 100 uM preincubated with substrate for 15 mins prior to enzyme addition measured after 5 mins by electrophoretic mobility shift assay
[10] = molecular target: T1, DNA repair nuclease/redox regulator APEX1; assay: Inhibition of APE1 in human HeLa cells assessed as accumulation of genomic AP sites at 7.5 uM after 24 hrs by aldehyde reactive probe-based assay relative to control; type: cell-based
Outline: (§4)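 HeLa cells at 80% confluency were treated for 24 h at 37 °C with DMSO, 275 µM MMS, or 7.5 µM inhibitor, alone or combined with MMS. Genomic DNA (100 ng/µL) was labelled with Aldehyde Reactive Probe and AP sites were quantified, in triplicate. Significance was tested by Student's t test.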

HeLa [11] = assay: Cytotoxicity against human HeLa cells at 30 uM after 24 hrs by CellTiterGlo assay; type: functional; outline: as §1
Plasma [12] = assay: Half life in mouse plasma; type: ADME, cell-free
Outline: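 Stability in mouse plasma reported as T1/2. Done by a contract lab, and values are the average of two experiments.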

[13] = Aqueous kinetic solubility of the compound in PBS at pH 7.4; type: physicochemical; details: read-out: Kinetic_solubility
[14] = molecular target: T1, DNA repair nuclease/redox regulator APEX1; assay: Inhibition of APE1 activity in human HeLa cells assessed as fold increase in genomic AP site accumulation after 24 hrs by aldehyde reactive probe-based assay in presence of methyl methanesulfonate; type: cell-based; outline: as §4
[15] = molecular target: T1, DNA repair nuclease/redox regulator APEX1; assay: Competitive inhibition of recombinant APE1 using […]-5'-AP-DNA as substrate assessed as decrease in APE1-DNA complex formation at 30 uM incubated for 10 mins prior to substrate addition measured after 5 mins by electrophoretic mobility shift assay
Outline: (§5)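 APE1 (~28 nM) was preincubated without inhibitor (1% DMSO) or with 1, 3, 10, 30 or 100 µM inhibitor for 10 min on ice. Then 100 fmol (10 nM) 32P AP-DNA was added for 5 min on ice. Complexes were resolved on an 8% native gel and quantified by phosphorimager relative to control, in three independent replicates.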

[16] = molecular target: T1, DNA repair nuclease/redox regulator APEX1; assay: Inhibition of human recombinant APE1 after 15 mins by fluorescence based HTS assay
Outline: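 APE1 inhibition was measured in the fluorescence-based qHTS format at up to 57 µM. IC50 is the average of three separate experiments.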

[17] = Chemical stability of the compound in PBS at pH 7.4 assessed as compound remaining after 48 hrs; type: physicochemical; details: buffer, pH 7.4, 48 h
Outline: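 The compound was held in PBS pH 7.4 and the percent remaining was measured after 48 h. Done by a contract lab, and values are the average of two experiments.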

[18] = molecular target: T1, DNA repair nuclease/redox regulator APEX1; assay: Competitive inhibition of recombinant APE1 using […]-5'-AP-DNA as substrate assessed as decrease in APE1-DNA complex formation incubated for 10 mins prior to substrate addition measured after 5 mins by electrophoretic mobility shift assay; outline: as §5
Brain [19] = assay: Tmax in CD1 mouse brain at 30 mg/kg, ip; type: ADME, organism-based; parameters: dose 30 mg/kg, route intraperitoneal; details: in vivo; outline: as §2
Brain [20] = assay: Half life in CD1 mouse brain at 30 mg/kg, ip; type: ADME, organism-based; parameters: dose 30 mg/kg, route intraperitoneal; details: in vivo; outline: as §2
Brain [21] = assay: Cmax in CD1 mouse brain at 30 mg/kg, ip; type: ADME, organism-based; parameters: dose 30 mg/kg, route intraperitoneal; details: in vivo; outline: as §2
HeLa [22] = assay: Potentiation of methyl methanesulfonate cytotoxic activity against human HeLa cells assessed as decrease in cell viability at 2.5 to 5 uM incubated for 8 hrs measured after 56 hrs post compound wash-out by Hoechst 33342 staining-based assay; type: functional
HeLa [23] = assay: Potentiation of temozolomide cytotoxic activity against human HeLa cells assessed as decrease in cell viability at 10 to 15 uM after 24 hrs by CellTiterGlo assay; type: functional, cell-based; outline: as §1
CYP3A4 = CYP3A4 (Homo sapiens, UniProt P08684); assay: Inhibition of CYP3A4 at 10 uM; type: ADME
Chain of CYP3A4 (P08684 whole entry): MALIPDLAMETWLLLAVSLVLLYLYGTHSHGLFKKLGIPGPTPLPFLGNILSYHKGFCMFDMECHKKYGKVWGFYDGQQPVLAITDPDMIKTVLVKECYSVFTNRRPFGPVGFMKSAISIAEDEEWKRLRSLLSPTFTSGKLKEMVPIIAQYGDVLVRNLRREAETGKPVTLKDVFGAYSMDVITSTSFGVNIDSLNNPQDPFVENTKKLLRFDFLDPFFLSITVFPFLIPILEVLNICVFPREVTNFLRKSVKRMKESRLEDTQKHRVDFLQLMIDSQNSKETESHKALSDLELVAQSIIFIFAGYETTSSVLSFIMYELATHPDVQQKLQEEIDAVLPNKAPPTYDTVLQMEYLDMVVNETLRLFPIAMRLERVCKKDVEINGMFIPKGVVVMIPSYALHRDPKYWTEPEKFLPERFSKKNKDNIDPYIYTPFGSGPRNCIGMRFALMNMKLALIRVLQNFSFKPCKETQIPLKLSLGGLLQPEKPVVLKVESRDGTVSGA

[24] = molecular target: T1, DNA repair nuclease/redox regulator APEX1; assay: Inhibition of human APE1 expressed in Escherichia coli rosetta using fluorescein-dabcyl-containing oligonucleotide as substrate after 5 mins by fluorescence spectrophotometry
HeLa [25] = assay: Cytotoxicity against human HeLa cells at 15 uM after 24 hrs by CellTiterGlo assay; type: functional; outline: as §1
[26] = molecular target: T1, DNA repair nuclease/redox regulator APEX1; assay: Inhibition of recombinant APE1 using […]-5'-AP-DNA as substrate incubated for 15 mins prior to substrate addition measured after 5 mins by PAGE analysis
HeLa [27] = assay: Potentiation of methyl methanesulfonate cytotoxic activity against human HeLa cells assessed as decrease in cell viability at 1 to 2 uM incubated for 8 hrs measured after 56 hrs post compound wash-out by Hoechst 33342 staining-based assay; type: functional
HeLa [28] = assay: Potentiation of methyl methanesulfonate cytotoxic activity against human HeLa cells assessed as decrease in cell viability at 5 to 10 uM after 24 hrs by CellTiterGlo assay; type: functional, cell-based; outline: as §1
HeLa [29] = assay: Potentiation of temozolomide cytotoxic activity against human HeLa cells assessed as decrease in cell viability at 1 to 2 uM incubated for 8 hrs measured after 56 hrs post compound wash-out by Hoechst 33342 staining-based assay; type: functional
HeLa [30] = assay: Potentiation of temozolomide cytotoxic activity against human HeLa cells assessed as decrease in cell viability at 5 to 10 uM after 24 hrs by CellTiterGlo assay; type: functional, cell-based; outline: as §1

Structure (SMILES): CC(=O)Nc1sc2c(c1-c1nc3ccccc3s1)CNC2
- Activity (HeLa [1]): Active
- inhibition at 10 µM (CYP2D6): 39%
- t1/2 (Liver): 0.13 h
- Activity (HeLa [2]): Active
- Cmax (Plasma [3]): 36 µM
- Tmax (Plasma [4]): 0.25 h
- Activity (Mus musculus): Non-toxic
- t1/2 (Plasma [5]): 5 h
- inhibition [6]: Active
- inhibition [7]: Active
- Activity [8]: 0.1%
- inhibition [9]: Active
- inhibition [10]: Active
- Activity (HeLa [11]): 50%
- t1/2 (Plasma [12]): 3.55 h
- solubility kinetic [13]: 51.6 µM (≈ 16.3 µg/mL)
- fold change (FC) [14]: 3
- inhibition [15]: Active
- IC50 [16]: 3.3 µM
- Stability [17]: 100%
- inhibition [18]: Dose-dependent effect
- Tmax (Brain [19]): 0.25 h
- t1/2 (Brain [20]): 2.5 h
- Cmax (Brain [21]): 92 µM
- Activity (HeLa [22]): Active
- Activity (HeLa [23]): Active
- inhibition at 10 µM (CYP3A4): 50%

Structure (SMILES): Cc1cc(C)c2c(N)c3cccc(C)c3nc2n1
- IC50 [24]: 32 µM
- IC50 [16]: 32 µM

Structure (SMILES): CC(=O)Nc1sc2c(c1-c1nc3ccccc3s1)CCN(C(C)C)C2
- Activity (HeLa [25]): 50%
- inhibition at 10 µM (CYP2D6): 0%
- t1/2 (Liver): 1.33 h
- IC50 [26]: 12 µM
- Cmax (Plasma [3]): 16 µM
- Tmax (Plasma [4]): 0.25 h
- Activity (Mus musculus): Non-toxic
- Activity (HeLa [27]): Active
- t1/2 (Plasma [5]): 2.1 h
- inhibition [7]: Active
- Activity [8]: 0.6%
- inhibition [9]: Active
- inhibition [10]: Active
- Activity (HeLa [28]): Active
- t1/2 (Plasma [12]): > 4.17 h
- solubility kinetic [13]: 20.4 µM (≈ 7.58 µg/mL)
- fold change (FC) [14]: 3
- Activity (HeLa [29]): Active
- inhibition [15]: Active
- IC50 [16]: 2 µM
- Stability [17]: 100%
- inhibition [18]: Dose-dependent effect
- Tmax (Brain [19]): 0.25 h
- Activity (HeLa [30]): Active
- t1/2 (Brain [20]): 1 h
- Cmax (Brain [21]): 217 µM
- inhibition at 10 µM (CYP3A4): 53%
